Our source for the Selectivity ratio, IC50 and inhibition values is ChEMBL document CHEMBL1136760 (J Med Chem, 2003).

The target of experiment [1] is Monoamine transporters; serotonin & dopamine (Rattus norvegicus) (UniProt P31652+P23977). Briefly: Selectivity ratio for DAT binding compared to 5-HTT binding. The experiment is classed as protein assay.
Experiment [2] has as its target T1, Sodium-dependent dopamine transporter (Rattus norvegicus, UniProt P23977). Description: Inhibition of [3H]WIN-35428 binding to the cocaine binding site on the dopamine transporter (DAT) in synaptosomal membrane preparations from rat striatal tissue. The experiment is classed as cell membranes, Striatum.
The target in experiment [3] is Sodium-dependent serotonin transporter (Rattus norvegicus, UniProt P31652). Briefly: Inhibition of [3H]citalopram binding to Serotonin transporter (5-HTT) in rat cortical tissue. In outline: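 Rat cortical P2 fraction homogenized in 16 volumes of ice-cold 25 mM sodium phosphate, pH 7.7. [3H]citalopram at 2 nM final; 1 µM clomipramine defines nonspecific binding. Usually seven drug concentrations, triplicates, organic solvent ≤0.3 vol %. Incubated 3 h at 0 °C, then filtered on PEI-soaked glass fibre and counted. IC50 and Hill coefficients from dose-response curves.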

Experiment [4] concerns the target T1, Sodium-dependent dopamine transporter. Description: Inhibition of [3H]DA uptake at DAT in rat striatal synaptosomes.
For experiment [5], the target named is Sodium-dependent serotonin transporter (Rattus norvegicus) (UniProt P31652). Briefly: Inhibition of [3H]citalopram binding to Serotonin transporter (5-HTT) in rat cortical tissue […]. As to conditions: 10 uM. In outline: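 Rat cortical P2 membranes in 25 mM sodium phosphate, pH 7.7; 1 µM clomipramine defines nonspecific binding. Incubated 3 h at 0 °C, then rapid filtration on PEI-presoaked filters and radioactivity counting.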
Sodium-dependent serotonin transporter (Rattus norvegicus), sequence (P31652 whole entry): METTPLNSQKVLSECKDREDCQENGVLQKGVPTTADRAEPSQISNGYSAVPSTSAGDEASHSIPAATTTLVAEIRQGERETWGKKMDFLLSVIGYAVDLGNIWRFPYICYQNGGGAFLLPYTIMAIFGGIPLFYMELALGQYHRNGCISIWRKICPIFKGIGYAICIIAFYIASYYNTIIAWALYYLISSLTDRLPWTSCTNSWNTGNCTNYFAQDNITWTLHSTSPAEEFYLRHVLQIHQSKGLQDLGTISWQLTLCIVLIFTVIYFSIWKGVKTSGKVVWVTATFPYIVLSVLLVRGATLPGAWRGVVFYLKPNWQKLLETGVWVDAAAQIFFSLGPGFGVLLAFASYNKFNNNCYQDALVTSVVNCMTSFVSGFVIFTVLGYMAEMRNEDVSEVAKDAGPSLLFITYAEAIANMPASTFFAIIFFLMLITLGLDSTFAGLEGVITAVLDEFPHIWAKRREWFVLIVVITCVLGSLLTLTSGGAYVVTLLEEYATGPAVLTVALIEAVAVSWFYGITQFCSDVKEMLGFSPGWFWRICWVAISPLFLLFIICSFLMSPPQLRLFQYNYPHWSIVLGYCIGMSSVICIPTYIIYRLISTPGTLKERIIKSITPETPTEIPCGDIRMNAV

T1 sequence (P23977 whole entry): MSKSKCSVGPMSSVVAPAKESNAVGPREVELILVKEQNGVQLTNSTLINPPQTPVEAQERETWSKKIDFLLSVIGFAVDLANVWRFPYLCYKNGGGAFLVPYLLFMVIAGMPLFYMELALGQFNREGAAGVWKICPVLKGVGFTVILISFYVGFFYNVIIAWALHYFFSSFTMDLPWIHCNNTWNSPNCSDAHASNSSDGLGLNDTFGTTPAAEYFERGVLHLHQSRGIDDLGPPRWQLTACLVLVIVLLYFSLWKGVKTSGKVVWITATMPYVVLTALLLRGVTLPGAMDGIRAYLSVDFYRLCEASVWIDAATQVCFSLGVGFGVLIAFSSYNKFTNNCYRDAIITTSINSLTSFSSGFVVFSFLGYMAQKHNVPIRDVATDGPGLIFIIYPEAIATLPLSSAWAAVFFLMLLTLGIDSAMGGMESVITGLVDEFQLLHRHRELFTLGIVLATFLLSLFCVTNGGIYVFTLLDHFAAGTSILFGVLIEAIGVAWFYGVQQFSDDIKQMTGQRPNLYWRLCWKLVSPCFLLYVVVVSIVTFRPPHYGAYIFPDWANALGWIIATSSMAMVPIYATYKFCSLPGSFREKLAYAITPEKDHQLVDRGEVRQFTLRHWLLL
Monoamine transporters; serotonin & dopamine (Rattus norvegicus), sequence (P23977 whole entry, looked up): as the sequence (P23977 whole entry) above
Monoamine transporters; serotonin & dopamine (Rattus norvegicus), sequence (P31652 whole entry, looked up): as the sequence (P31652 whole entry) above
Sodium-dependent serotonin transporter, sequence (P31652 whole entry): as above

Turning to `c1ccc(CN2CC3CCC(C2)C3c2ccccc2)cc1` (stereo in doubt; 8a), the Selectivity ratio in experiment [1] was found to be 14.8.

Consider `OC1(c2ccccc2)C2CCC1CN(Cc1ccccc1)C2` (stereo unspecified), for which the half-inhibitory concentration (IC50) came out at 17500 nM in experiment [2], 3060 nM in experiment [3] and 27100 nM in experiment [4]. Besides, the Selectivity ratio in experiment [1] stood at 0.17.

In the case of `c1ccc(CN2CC3CCC(C2)C3OC(c2ccccc2)c2ccccc2)cc1` (stereo in doubt; 17b) [listing 1 of 2 here], the figures for the half-inhibitory concentration (IC50) in experiment [2], in experiment [3] and in experiment [4] were 536 nM, > 10000 nM and 1980 nM, respectively.

With `c1ccc(CN2CC3CCC(C2)C3OC(c2ccccc2)c2ccccc2)cc1` (stereo in doubt; 17b) [listing 2 of 2 here], the inhibition in experiment [5] was determined as 29.8%. In experiment [1], the Selectivity ratio was > 18.

In turn, `BrC1C2CCC1CN(Cc1ccccc1)C2` (stereo unspecified) returned an inhibition in experiment [5] of 30.4%. In addition, in experiment [1], the Selectivity ratio is > 2.2. The values for the 50% inhibitory concentration (IC50) in experiment [3] and in experiment [4] were > 10000 nM and 8640 nM, respectively.

As for `c1ccc(CN2CC3CCC(C2)C3c2ccccc2)cc1` (stereo in doubt; 8a) [3-BENZYL-8-PHENYL-3-AZA-BICYCLO[3.2.1]OCTANE (STEREOISOMERIC MIX)], the IC50 in experiment [2] is 234 nM; in experiment [3], 3460 nM; in experiment [4] it was 309 nM.

On to `c1ccc(C2C3CCC2CNC3)cc1` (stereo unspecified), for which the IC50 in experiment [2] was found to be 258 nM; in experiment [3], 4000 nM; in experiment [4], 893 nM. In addition, the Selectivity ratio in experiment [1] is 16.

With `c1ccc(CN2CC3CCC(C2)C3OC(c2ccccc2)c2ccccc2)cc1` (stereo in doubt; 17a) [listing 1 of 2 here], the values for the IC50 in experiment [2], in experiment [3] and in experiment [4] were 363 nM, 10000 nM and 735 nM, respectively.

As for `Clc1ccc(C2C3CCC2CN(Cc2ccccc2)C3)cc1` (stereo unspecified), the figures for the IC50 in experiment [2], in experiment [3] and in experiment [4] were 95.5 nM, 402 nM and 601 nM, respectively. The Selectivity ratio in experiment [1] turned out to be 4.2.

On to `c1ccc(CN2CC3CCC(C3)C2)cc1`, for which the IC50 in experiment [2] is 24300 nM; in experiment [3], > 10000 nM; in experiment [4], 35700 nM. For the same compound, the inhibition in experiment [5] was 24.4%. In addition, the Selectivity ratio in experiment [1] was > 0.41.

In experiment [5], `c1ccc(CN2CC3CCC(C2)C3OC(c2ccccc2)c2ccccc2)cc1` (stereo in doubt; 17a) [listing 2 of 2 here] showed an inhibition of 61%. For the same compound, in experiment [1], the Selectivity ratio amounted to 27.

With `CN1CC2CCC(C1)C2c1ccccc1` (stereo unspecified), the IC50 in experiment [2] was found to be 360 nM; in experiment [3] it was 1850 nM; in experiment [4], 1040 nM. The Selectivity ratio in experiment [1] is 5.1.

Compound `OC1(c2ccccc2)C2CCC1CNC2` (stereo unspecified) yielded an inhibition in experiment [5] of 46.2%. Moreover, the IC50 in experiment [4] was determined as 8480 nM.

In the case of `c1ccc(CN2CC3CCC(C2)C3c2ccccc2)cc1` (stereo in doubt; 14) [3-BENZYL-8-PHENYL-3-AZA-BICYCLO[3.2.1]OCTANE (STEREOISOMERIC MIX)], the concentration for half-maximal inhibition (IC50) amounted to 785 nM in experiment [2], 3880 nM in experiment [3] and 4450 nM in experiment [4].

In the case of `Clc1ccc(C2C3CCC2CNC3)cc1` (stereo unspecified), the half-inhibitory concentration (IC50) in experiment [2] is 81.5 nM; in experiment [3], 363 nM; in experiment [4] it was 478 nM. Further, in experiment [1], the Selectivity ratio amounted to 4.4.

For the compound `OC1(c2ccc(Cl)cc2)C2CCC1CN(Cc1ccccc1)C2` (stereo unspecified), the values for the IC50 in experiment [2], in experiment [3] and in experiment [4] were 1510 nM, 997 nM and 2630 nM, respectively. Moreover, the Selectivity ratio in experiment [1] was found to be 0.66.

Consider `c1ccc(CN2CC3CCC(C2)C3c2ccccc2)cc1` (stereo in doubt; 14), for which, in experiment [1], the Selectivity ratio was found to be 4.9.

As to `OC1C2CCC1CN(Cc1ccccc1)C2` (stereo unspecified), the half-maximal inhibitory concentration (IC50) in experiment [2] was 22100 nM; in experiment [3], > 10000 nM; in experiment [4] it was 45000 nM. Further, in experiment [5], the inhibition came out at 23.8%. Also, the Selectivity ratio in experiment [1] is > 0.45.

On to `CN1CC2CCC(C1)C2(O)c1ccccc1` (stereo unspecified), for which the IC50 in experiment [2] was 10100 nM; in experiment [3], > 10000 nM; in experiment [4] it was 9770 nM. The inhibition in experiment [5] amounted to 27.8%. Also, the Selectivity ratio in experiment [1] is > 1.

Regarding `CN1CC2CCC(C1)C2c1ccc(Cl)cc1` (stereo unspecified), the Selectivity ratio in experiment [1] stood at 0.81. Also, the IC50 was determined as 220 nM in experiment [3] and 926 nM in experiment [4].
